Test results published in publication PMC4091680 (Bioorganic & medicinal chemistry, 2014).

What was measured:
[1] = test system: tubulin (colchicine site); experiment: Inhibition of [3H]colchicine binding to tubulin; parameters: species or system bovine; conditions: for Inhibition of colchicine binding % Inhibition ± SD: tubulin 1 µM, colchicine 5 µM
In short: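 Purified bovine brain tubulin at 0.1 mg/mL (1.0 µM) was incubated 10 min at 37 °C with 5.0 µM [3H]colchicine, test compound, 5% (v/v) DMSO and 1.0 M glutamate. Reactions were stopped with 0 °C water, filtered through two stacked DEAE-cellulose filters and washed three times with ice-cold water. Filter-bound radiolabel was counted by liquid scintillation; % inhibition ± SD.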

HeLa cells [2] = experiment: Flow cytometric cell cycle distribution, HeLa; format: cell-based, human; conditions: 24 h
In short: (§1)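 Per assay, 5×10^5 cells were exposed to test compound at several concentrations for 24 h. Cells were then collected, fixed in ice-cold 70% ethanol, lysed in buffer with RNase A and 0.1% Triton X-100, PI-stained and run on a flow cytometer. Phase distribution came from DNA histograms; means ± SEM of three independent experiments.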

HL-60 cells [3] = experiment: Flow cytometric cell cycle distribution, HL-60; format: cell-based, human; conditions: HL-60, 24 h
In short: as §1

HeLa cells [4] = experiment: Annexin-V/PI apoptosis assay, HeLa; format: cell-based, human; conditions: 24 or 48 h
HL-60 cells [5] = experiment: Annexin-V/PI apoptosis assay, HL-60; format: cell-based, human; conditions: HL-60, 24 or 48 h
[6] = test system: caspase-3 and PARP in HL-60 cells; experiment: Western blot analysis of caspase-3 and PARP; format: cell-based, human; conditions: HL-60, 24 h and 48 h
In short: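 HL-60 cells were treated with test compound at various concentrations and times, washed in ice-cold PBS and lysed on ice 30 min. Lysates were cleared at 15000 × g, 4 °C, 10 min. Per lane, 20 µg protein (BCA) was separated by SDS-PAGE (7.5–15%) and blotted to PVDF. Membranes were blocked with 5% BSA, probed overnight at 4 °C for caspase-3 and PARP, then with peroxidase secondaries and ECL. Reprobing for β-actin checked loading.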

[7] = test system: purified bovine brain tubulin; experiment: Tubulin polymerization assay; format: biochemical
Raji = experiment: MTT cytotoxicity assay, Raji; format: cell-based, human; conditions: 48 h
In short: (§2)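 Cells grew in RPMI-1640 with 10% FBS, L-glutamine, penicillin and streptomycin at 37 °C, 5% CO2. They were seeded at 10,000/well overnight in 1% FBS medium, then treated 48 h with test compound at 0.1–125 µM; the solvent control was 0.1% DMSO. MTT (0.5 mg/mL final) was added for 4 h, formazan dissolved in DMSO, and absorbance read at 570 nm. Quadruplicates were taken as % of solvent control, IC50 from concentration–response curves.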

HeLa = experiment: MTT cytotoxicity assay, HeLa; format: cell-based, human; conditions: 48 h
In short: as §2

In the case of `COc1cc(NC(=O)/C=C/c2c[nH]c3ccccc23)cc(OC)c1OC` [Compound 3e, (E)-3-(1H-Indol-3-yl)-N-(3,4,5-trimethoxyphenyl)acrylamide], the “inhibition of [3H]colchicine binding (in words)” value ([1]; compound 50 µM) is reported as “Significant inhibition”, the “lowest concentration giving increase in G2/M phase cells” value (HeLa cells [2]) is reported as 10 µM and the “cells blocked in G2/M” value (HeLa cells [2]; 15–30 µM) is reported as “more than 80%”. The “lowest concentration giving increase in G2/M phase cells” value (HL-60 cells [3]) was 10 µM, the “cells blocked in G2/M” value (HL-60 cells [3]; 15–30 µM) was over 60% and the “annexin-V+/PI− and annexin-V+/PI+ fractions (apoptosis)” value (HeLa cells [4]) was “concentration- and time-dependent increase”. The “annexin-V+/PI− and annexin-V+/PI+ fractions (apoptosis)” value (HL-60 cells [5]) was “concentration- and time-dependent increase”, the PARP cleavage [6] was “cleavage of its substrate PARP” and the “caspase-3 activation (cleaved fragments)” value [6] was “induced the activation of caspase-3”.

In the case of `COc1cc(NC(=O)/C=C/c2c[nH]c3ccccc23)cc(OC)c1` [Compound 3d, (E)-N-(3,5-Dimethoxyphenyl)-3-(1H-indol-3-yl)acrylamide], the “antitubulin activity (in words)” value [7] is reported as “inactive”.

`COc1ccc(CNC(=O)/C=C/c2c[nH]c3ccccc23)c(OC)c1` [Compound 3i, (E)-N-(2,4-Dimethoxybenzyl)-3-(1H-indol-3-yl)acrylamide] was tested, and the “activity against Raji cells (in words)” value (Raji) was “weak activity”.

With `COc1cc(CNC(=O)/C=C/c2c[nH]c3ccccc23)ccc1O` [Compound 3g, (E)-N-(4-Hydroxy-3-methoxybenzyl)-3-(1H-indol-3-yl)acrylamide] the “activity against Raji cells (in words)” value (Raji) was “weak activity”.

With `COc1ccc(NC(=O)/C=C/c2c[nH]c3ccccc23)cc1OC` [Compound 3c, (E)-N-(3,4-Dimethoxyphenyl)-3-(1H-indol-3-yl)acrylamide] the “antitubulin activity (in words)” value [7] was “inactive”.

`COc1ccc(/C=C\c2cc(OC)c(OC)c(OC)c2)cc1O` [CA-4, combretastatin A-4] was tested, and the “Inhibition of colchicine binding % Inhibition ± SD” value ([1]; compound 1 µM) was 88 ± 0.3% and the “Inhibition of colchicine binding % Inhibition ± SD” value ([1]; compound 5 µM) was 98 ± 0.8%.

`COc1ccc(OC)c(NC(=O)/C=C/c2c[nH]c3ccccc23)c1` [Compound 3b, (E)-N-(2,5-Dimethoxyphenyl)-3-(1H-indol-3-yl)acrylamide] was tested, and the “antitubulin activity (in words)” value [7] was “inactive”.

`COc1cccc(CNC(=O)/C=C/c2c[nH]c3ccccc23)c1OC` [Compound 3h, (E)-N-(2,3-Dimethoxybenzyl)-3-(1H-indol-3-yl)acrylamide] was tested, and the “activity against HeLa cells (in words)” value (HeLa) was “weak activity”.
